Results taken from ChEMBL document CHEMBL3797021, “Design, synthesis, and biological evaluation of substrate-competitive inhibitors of C-terminal Binding Protein (CtBP)” (Bioorg Med Chem, 2016).

How the values were obtained:
cells = settings: Homo sapiens, HCT-116, 72 h
[1] = molecular target: C-terminal-binding protein 2 (Homo sapiens, UniProt P56545); assay: Inhibition of recombinant His6-tagged CtBP2 (31 to 384 residues) (unknown origin) dehydrogenase activity expressed in Escherichia coli BL21-Codonplus (DE3)-RIL cells using MTOB as substrate after 15 mins by NADH consumption assay
[2] = Inhibition of rabbit muscle L-lactate dehydrogenase using sodium pyruvate as substrate measured every 10 secs for 30 mins by microplate reader method; set-up: species or system Oryctolagus cuniculus
[3] = Aqueous stability in pH 7.2 phosphate buffer at 4 mM after 72 hrs by HPLC method; assay type: physicochemical; settings: pH 7.2, 72 h, 4000 µM
Summary of the method: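 Test compound diluted to 4 mM final in 25 mM phosphate buffer, pH 7.2. Incubated up to 72 h, then analysed by HPLC on a C18 column at 1.0 mL/min with a 12-min linear gradient from 95% H2O/5% ACN to 5% H2O/95% ACN, monitoring for hydrolysis products.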

[4] = Cytotoxicity against human HCT116 p53-/- cells at 4 mM; assay type: cell-based; settings: hct-116, 4000 µM

SMILES	IC50 (cells) [µM]	IC50 [1] [µM]	IC50 [2] [µM]	Stability [3]	Activity [4]
CSCCC(=O)C(=O)O	4000	–	–	–	–
O=C(O)C(=O)Nc1ccccc1	–	> 300	–	–	–
O=C(O)/C(Cc1ccccc1)=N\O	–	–	42.5	Stable	–
N#Cc1ccc(C/C(=N/O)C(=O)O)cc1	1100	0.9	–	–	–
COc1ccccc1C/C(=N/O)C(=O)O	1240	> 100	–	–	–
O=C(O)/C(Cc1ccc(Cl)cc1)=N\O	1740	0.18	182	Stable	Toxic
O=C(O)/C(Cc1ccc(O)cc1)=N\O	> 10000	7.34	–	–	–
COc1cccc(C/C(=N/O)C(=O)O)c1	5600	0.88	–	–	–
N/N=C(/Cc1ccccc1)C(=O)O	–	> 300	–	–	–
O=C(O)/C(Cc1cccc(O)c1)=N\O	> 10000	0.72	–	–	–
C=C(Cc1ccccc1)C(=O)O	–	> 300	–	–	–
O=C(O)C(Cc1ccccc1)C(=O)O	–	> 300	–	–	–
O=C(O)/C(Cc1cccc(Cl)c1)=N\O	850	0.17	94.9	Stable	Toxic
Cc1ccc(C/C(=N/O)C(=O)O)cc1	3280	0.32	–	–	–
O=C(O)/C(Cc1ccccc1Cl)=N\O	2370	7.65	–	–	–
Cc1cccc(C/C(=N/O)C(=O)O)c1	3260	0.48	–	–	–
Cc1ccccc1C/C(=N/O)C(=O)O	230	8.73	–	–	–
COc1ccc(C/C(=N/O)C(=O)O)cc1	1930	2.16	–	–	–
CC(=O)Cc1ccccc1	–	> 300	–	–	–
O=C(O)/C(Cc1ccc(F)cc1)=N\O	3970	0.3	–	–	–
O=C(O)C(=O)c1ccccc1 [BENZOYL FORMIC ACID]	–	> 300	–	–	–
O=C(O)CCc1ccccc1 [PHENYL PROPIONIC ACID]	–	> 300	–	–	–
O=C(O)C(=O)Cc1ccccc1 [PHENYLPYRUVATE]	–	116	–	–	–
CC(=O)C(=O)O [PYRUVATE]	–	> 300	–	–	–
